Tests used:
[1] = tested on: Human immunodeficiency virus 1; assay: Antiviral activity against HIV1 3B infected in human MT4 cells assessed as inhibition of virus-induced cytopathic effect by MTT assay; assay type: functional, organism-based; conditions: Human immunodeficiency virus 1, 3B
Procedure, shortened: (§1)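 Human lymphocyte MT-4 cultures infected with HIV-1; HIV-induced cytopathic effect read by MTT assay; EC50 is the concentration reducing cytopathic effect by 50%; average ± SD; SI is CC50/EC50.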

[2] = Selectivity index, ratio of CC50 for human MT4 cells to EC50 for HIV1 3B; assay type: toxicity, cell-based; conditions: read-out: Ratio CC50/EC50; procedure, shortened: as §1
[3] = biological target: T1, Human immunodeficiency virus type 1 integrase (Human immunodeficiency virus 1, UniProt Q7ZJM1); assay: Inhibition of HIV1 integrase activity by ELISA
T1 sequence (Q7ZJM1 whole entry): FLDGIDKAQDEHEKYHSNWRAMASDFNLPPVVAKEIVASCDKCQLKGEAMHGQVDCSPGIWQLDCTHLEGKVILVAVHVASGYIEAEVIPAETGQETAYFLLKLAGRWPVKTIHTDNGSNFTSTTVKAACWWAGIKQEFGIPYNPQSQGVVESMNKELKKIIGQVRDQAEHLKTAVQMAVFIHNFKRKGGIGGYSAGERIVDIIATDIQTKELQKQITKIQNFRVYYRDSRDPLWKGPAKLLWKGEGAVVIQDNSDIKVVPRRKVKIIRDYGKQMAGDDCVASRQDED
Procedure, shortened: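 In vitro overall integrase reaction measured by enzyme-linked immunosorbent assay; IC50 is the concentration giving 50% inhibition of overall integrase activity; average ± SD.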

[4] = biological target: T1, Human immunodeficiency virus type 1 integrase; assay: Inhibition of HIV1 integrase strand transfer activity by ELISA
Procedure, shortened: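 Strand transfer step of integration measured in vitro by enzyme-linked immunosorbent assay; IC50 is the concentration giving 50% inhibition of strand transfer; average ± SD.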

[5] = Cytotoxicity against human MT4 cells by MTT assay; assay type: cell-based
Procedure, shortened: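 Uninfected MT-4 cells; viability read by MTT assay; CC50 is the concentration reducing viability by 50%; average ± SD; SI is CC50/EC50.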

SMILES	EC50 [1] [nM]	selectivity ratio [2]	IC50 [3] [nM]	IC50 [4] [nM]	CC50 [5] [nM]
COc1cccc2c1c(C(=O)/C=C(\O)C(=O)O)cn2Cc1ccc(F)cc1	590	70	–	–	–
COc1cccc2c1c(C(=O)/C=C(\O)C(=O)O)cn2Cc1c(F)cccc1F	410	108	130	80	44300
COc1cccc2c1c(C(=O)/C=C(\O)C(=O)O)cn2Cc1cccc(F)c1F	260	> 68.7	10	120	17500
COc1cccc2c1c(C(=O)/C=C(\O)C(=O)O)cn2Cc1ccc(F)c(F)c1	2800	25	420	600	71000
CCOC(=O)/C(O)=C/C(=O)c1cn(Cc2cccc(F)c2)c2cccc(OC)c12	2210	28.5	300	2260	63200
CCOC(=O)/C(O)=C/C(=O)c1cn(Cc2ccc(F)c(F)c2)c2cccc(OC)c12	80100	> 2	26500	1560	125000
CCOC(=O)/C(O)=C/C(=O)c1cn(Cc2cc(F)cc(F)c2)c2cccc(OC)c12	5940	> 5.8	1520	2740	34700
CCOC(=O)/C(O)=C/C(=O)c1cn(Cc2ccc(F)c(F)c2F)c2cccc(OC)c12	3150	> 13	3010	1150	42700
CCOC(=O)/C(O)=C/C(=O)c1cn(Cc2cc(F)ccc2F)c2cccc(OC)c12	3150	13.1	1410	400	41200
CCOC(=O)/C(O)=C/C(=O)c1cn(Cc2c(F)cccc2F)c2cccc(OC)c12	2040	> 31.1	360	70	63400
CCOC(=O)/C(O)=C/C(=O)c1cn(Cc2ccccc2F)c2cccc(OC)c12	1400	45.3	380	720	63300
CCOC(=O)/C(O)=C/C(=O)c1cn(Cc2ccc(F)cc2F)c2cccc(OC)c12	1950	33.7	110	670	65500
CCOC(=O)/C(O)=C/C(=O)c1cn(Cc2cc(F)c(F)c(F)c2)c2cccc(OC)c12	3960	8.4	2000	1410	33400
COc1cccc2c1c(C(=O)/C=C(\O)C(=O)O)cn2Cc1ccccc1F	310	228	70	40	70500
COc1cccc2c1c(C(=O)/C=C(\O)C(=O)O)cn2Cc1cc(F)c(F)c(F)c1	2210	10.5	60	100	23300
CCOC(=O)/C(O)=C/C(=O)c1cn(Cc2c(F)ccc(F)c2F)c2cccc(OC)c12	4840	8.4	170	820	40500
COc1cccc2c1c(C(=O)/C=C(\O)C(=O)O)cn2Cc1cc(F)ccc1F	410	113	50	20	46200
CCOC(=O)/C(O)=C/C(=O)c1cn(Cc2cccc(F)c2F)c2cccc(OC)c12	1900	11.1	5	12	21100
COc1cccc2c1c(C(=O)/C=C(\O)C(=O)O)cn2Cc1ccc(F)c(F)c1F	1150	19.9	140	280	22800
COc1cccc2c1c(C(=O)/C=C(\O)C(=O)O)cn2Cc1ccc(F)cc1F	410	50.7	10	20	20800
COc1cccc2c1c(C(=O)/C=C(\O)C(=O)O)cn2Cc1cc(F)cc(F)c1	2780	10.6	440	240	29500
COc1cccc2c1c(C(=O)/C=C(\O)C(=O)O)cn2Cc1cccc(F)c1	380	175	30	30	65800
COc1cccc2c1c(C(=O)/C=C(\O)C(=O)O)cn2Cc1c(F)ccc(F)c1F	650	75.5	130	160	49400

— ChEMBL document CHEMBL1139372, “Docking studies on a new human immunodeficiency virus integrase-Mg-DNA complex: phenyl ring exploration and synthesis of 1H-benzylindole derivatives through fluorine substitutions” (J Med Chem, 2009)
